Activity calls are given as the source filed them.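 How the source made its calls, unless noted: active means viability at or under a set limit in both replicates, limit being median viability minus 3 SD (cut at about 48% in these data, passing the limit was not always enough); inconclusive means at or under the limit in just one replicate; inactive means at or above the limit in both replicates.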
Legend:
[1] = Her2 expression decrease, cell viability multiplex – SKBR3 breast tumor cells, AlphaScreen, ATP viability, primary screen (AID 461;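 active means Her2 level under about 52% in both replicate screens, with viability over 70% of control, limit read from the data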;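 on Her2 level: lower value means less Her2 protein in the cells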;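 on viability: percent of carrier control wells set as 100% viability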); details: SKBR3 Her2 protein level, 18-24 h, measured here: SKBR3 viability, ATP luminescence, at 10 µM
[2] = molecular target: Receptor tyrosine-protein kinase erbB-2 (Homo sapiens) (UniProt P04626); test: as above; details: 18-24 h, at 10 µM, stronger effect = lower value
[3] = reduced viability of SK-BR-3 breast cancer cells – cell-based, 24 h, human, pilot screen (AID 572;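 active means viability at or below 10% of carrier control in both of two separate runs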;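 further: compound exposure lasted between 18 and 24 h rather than exactly 24 h; 100% = carrier-treated control wells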); details: SK-BR-3 viability, CellTiter-Glo luminescence, at 10 µM, stronger effect = lower value
[4] = HUVEC growth inhibition – cell-based, human, primary screen (AID 575;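 active means viability at or below 30% in both replicate assays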;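 further: 100% = median of untreated cell wells with 0.1% DMSO on each plate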); details: HUVEC proliferation, CellTiter-Glo luminescence, 72 h; at 10 µM; stronger effect = lower value
Procedure, shortened: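 Material: primary human umbilical vein endothelial cells / Schedule: 72 h exposure, 37 °C, 5% CO2, 30 min RT equilibration / Signal: ATP-based CellTiter-Glo luminescent read / Read-out basis: percent of median DMSO-control luminescence / Control set: 32 DMSO-only cell-control wells (high), 32 MePR drug-control wells (low) per plate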

[5] = H69AR cell proliferation blockers – human, duplicate replicates, primary screen (AID 580); details: H69AR lung tumor cells viability, ATP luminescence, 72 h; at 10 µM; stronger effect = lower value;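 further: 100% = mean luminescence of untreated wells and 0% = no signal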
[6] = MRP1 drug-resistance reversers in H69AR cells – cell-based, doxorubicin co-treatment, pilot screen (AID 601;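 active means viability loss from added drug above about 55%, and viability with drug at most 40%, in both replicates, limit read from the data, passing the limit was not always enough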); details: CellTiter-Glo, 72 h, at 10 µM; for differential viability (reversal): stronger effect = higher value
[7] = yeast transport mutant growth inhibition pilot in 384-well plates, post-Golgi transport modulator project (AID 636; in the data active means inhibition above about 31%); details: absorbance 615 nm, about 18 h, stronger effect = higher value
[8] = growth suppression of yeast trafficking mutant, preliminary HTS, modulators of trafficking downstream of Golgi apparatus project, 1536-format plate, OD 615 nm (AID 637; in the data active means inhibition above about 30%); details: yeast transport mutant growth, absorbance 615 nm, 18 h; stronger effect = higher value
[9] = H69AR cells + 2 uM doxorubicin, measured here: viability with 2 uM doxorubicin, stronger effect = lower value
[10] = H69AR cells, compound alone cytotoxicity

Chain of Receptor tyrosine-protein kinase erbB-2 (Homo sapiens) (P04626 whole entry, looked up): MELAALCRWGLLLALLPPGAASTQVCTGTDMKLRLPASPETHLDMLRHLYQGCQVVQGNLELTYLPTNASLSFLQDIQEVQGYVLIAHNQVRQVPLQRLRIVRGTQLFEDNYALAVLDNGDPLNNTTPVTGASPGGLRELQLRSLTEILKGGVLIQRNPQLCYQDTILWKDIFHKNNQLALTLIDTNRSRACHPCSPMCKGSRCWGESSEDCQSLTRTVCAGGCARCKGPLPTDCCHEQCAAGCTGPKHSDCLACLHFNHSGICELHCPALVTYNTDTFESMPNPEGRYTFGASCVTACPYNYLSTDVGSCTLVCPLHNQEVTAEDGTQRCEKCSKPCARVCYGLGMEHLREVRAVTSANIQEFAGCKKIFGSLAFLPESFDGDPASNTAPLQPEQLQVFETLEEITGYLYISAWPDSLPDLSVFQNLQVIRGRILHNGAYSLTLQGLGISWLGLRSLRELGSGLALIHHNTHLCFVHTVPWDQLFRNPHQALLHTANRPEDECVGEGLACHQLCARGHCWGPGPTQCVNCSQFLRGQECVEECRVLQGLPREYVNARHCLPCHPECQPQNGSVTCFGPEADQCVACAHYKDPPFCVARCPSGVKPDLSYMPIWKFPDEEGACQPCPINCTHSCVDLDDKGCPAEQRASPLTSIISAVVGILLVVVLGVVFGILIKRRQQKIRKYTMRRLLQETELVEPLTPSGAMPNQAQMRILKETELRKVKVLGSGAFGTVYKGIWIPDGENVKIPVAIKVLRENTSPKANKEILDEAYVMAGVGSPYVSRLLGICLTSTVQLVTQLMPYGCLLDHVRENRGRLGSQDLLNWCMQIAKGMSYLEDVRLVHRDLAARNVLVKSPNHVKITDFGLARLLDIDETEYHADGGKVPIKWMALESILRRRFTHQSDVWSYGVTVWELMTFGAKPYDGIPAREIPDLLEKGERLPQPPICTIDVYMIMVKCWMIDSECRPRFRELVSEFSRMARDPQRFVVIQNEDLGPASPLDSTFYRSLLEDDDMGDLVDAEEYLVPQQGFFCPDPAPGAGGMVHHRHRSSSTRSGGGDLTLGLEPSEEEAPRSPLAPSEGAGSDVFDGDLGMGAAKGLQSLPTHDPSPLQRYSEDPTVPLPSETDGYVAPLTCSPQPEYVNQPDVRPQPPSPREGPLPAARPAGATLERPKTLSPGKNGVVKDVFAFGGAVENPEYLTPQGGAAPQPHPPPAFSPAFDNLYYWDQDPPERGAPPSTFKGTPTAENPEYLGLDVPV

Row | Structure (SMILES) | viability [1] [%] | Her2 level [2] | viability [3] | viability [4] | viability [5] | differential viability (reversal) ([6]; H69AR cells + 2 uM doxorubicin) | viability [6, 9] [%] | viability [6, 10] [%] | inhibition [7] | inhibition [8]
1 | O=C(NCc1ccc(Cl)cc1)c1ccc(COCC(F)(F)F)o1 | 100 | 91% (inactive) | 100% (inactive) | 88.5% (inactive) | 101% (inactive) | 20.9% (inactive) | 79.7 | 101 | -1.45% (inactive) | -5.27% (inactive)
2 | CCCCOc1ccc(-c2ncc(C(=O)OCC)c(N)n2)cc1 | 89.5 | 88% (inactive) | 89.5% (inactive) | 103% (inactive) | 90% (inactive) | 8.43% (inactive) | 81.5 | 90 | -6.8% (inactive) | -6.03% (inactive)
3 | O=C1OC(N2CCN(c3ccccn3)CC2)c2ccccc21 (stereo not given) | 94 | 80.5% (inactive) | 94% (inactive) | 105% (inactive) | 96.8% (inactive) | 7.36% (inactive) | 89.4 | 96.8 | -4.53% (inactive) | 1.48% (inactive)
4 | O=C1c2cccnc2C(O)N1Cc1ccc(F)cc1 (stereo not given) | 104 | 88% (inactive) | 104% (inactive) | 88.8% (inactive) | 102% (inactive) | 3.87% (inactive) | 97.7 | 102 | -4.53% (inactive) | 2.95% (inactive)
5 | O=C(CSc1nnc(SCc2ccc(Cl)cc2)s1)N1CCN(C(=O)c2ccco2)CC1 | 80.5 | 93% (inactive) | 80.5% (inactive) | 70.3% (inactive) | 100% (inactive) | 10.9% (inactive) | 89.2 | 100 | -8.36% (inactive) | -5.56% (inactive)
6 | COc1cc(CN2CCSCC2)cc(OC)c1OC | 89.5 | 150% (inactive) | 89.5% (inactive) | 88.8% (inactive) | 109% (inactive) | 21% (inactive) | 87.7 | 109 | -0.65% (inactive) | -1.83% (inactive)
7 | COc1ccc(C2NC(c3ccc(OC)c(OC)c3OC)C(C)C(=O)C2C)c(OC)c1OC (stereo not given) | 99.5 | 88.5% (inactive) | 99.5% (inactive) | 99.7% (inactive) | 92.4% (inactive) | 7.84% (inactive) | 84.5 | 92.4 | -3.42% (inactive) | -2.22% (inactive)
8 | CCOc1ccccc1Nc1nnc(SCC(=O)N2CCCC2)s1 | 104 | 91.5% (inactive) | 104% (inactive) | 103% (inactive) | 101% (inactive) | 7.78% (inactive) | 92.8 | 101 | -3.12% (inactive) | -0.95% (inactive)
9 | COCCCNC(=O)CSc1nc2ccc(N3CCOCC3)cc2c(=O)n1CCc1ccccc1 | 104 | 87% (inactive) | 104% (inactive) | 70.3% (inactive) | 94.9% (inactive) | -5.04% (inactive) | 99.9 | 94.9 | -2.73% (inactive) | -0.48% (inactive)
10 | COC(=O)Cn1c(C)nc2c(sc3nc(C)cc(C)c32)c1=O | 110 | 113% (inactive) | 110% (inactive) | 105% (inactive) | 97.6% (inactive) | 7.48% (inactive) | 90.1 | 97.6 | -4.61% (inactive) | 2.79% (inactive)
11 | CCn1ncc(C2=NOC(C(=O)N3CCC(C(N)=O)CC3)C2)c1C (stereo not given) | 104 | 106% (inactive) | 104% (inactive) | 98.6% (inactive) | 101% (inactive) | -2.31% (inactive) | 103 | 101 | -1.05% (inactive) | 15.2% (inactive)
12 | CCOC(=O)C1=C(CSc2nc(C)cc(C)c2C#N)OC(N)=C(C#N)C1c1cccs1 (stereo not given) | 108 | 85.5% (inactive) | 108% (inactive) | 78.5% (inactive) | 83.1% (inactive) | 8.64% (inactive) | 74.5 | 83.1 | -5.33% (inactive) | 0.16% (inactive)
13 | COc1ccccc1NS(=O)(=O)c1ccc(OC)c(OC)c1 | 86 | 85% (inactive) | 86% (inactive) | 91.6% (inactive) | 99.8% (inactive) | -3.15% (inactive) | 103 | 99.8 | -6.62% (inactive) | 6.56% (inactive)
14 | CCCn1c(SCC(=O)NC(C)(C)C)nnc1C(C)C | 110 | 79.5% (inactive) | 110% (inactive) | 95.9% (inactive) | 93% (inactive) | 3.9% (inactive) | 89.1 | 93 | -4.32% (inactive) | 17.6% (inactive)
